Data as given in ChEMBL document CHEMBL1275487, “Reduced biocide susceptibility in Candida albicans biofilms” (Antimicrob Agents Chemother, 2008).

Tests used:
[1] = tested on: Candida albicans; test: Antifungal activity against Candida albicans DAY 185 assessed as inhibition of biofilm formation after 24 hrs by XTT reduction assay; format: functional, organism-based
Summary of the method: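 Biocides were added to the wells at the time of inoculation in 96-well polystyrene plates (RPMI-MOPS, 10^6 to 10^7 cells/well) and incubated 24 h at 30°C (H2O2 1 to 1,000 mM; EtOH 0.05 to 50%; SDS 0.0004 to 0.4%). XTT reduction was then read. EC50 and EC80 are the concentrations giving 50% and 80% OD reduction versus no-drug controls. Triplicate, two occasions.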

[2] = tested on: Candida albicans; test: Antifungal activity against Candida albicans DAY 185 assessed as decrease mature biofilm burden after 24 hrs by XTT reduction assay; format: functional, organism-based
Summary of the method: (§1)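 Biofilms formed in 96-well polystyrene plates in RPMI-MOPS, inoculum 10^6 to 10^7 cells/well, 24 h at 30°C, then washed twice with PBS. Biocides were added with fresh medium to the 24 h mature biofilms (H2O2 1 to 1,000 mM; EtOH 0.05 to 50%; SDS 0.0004 to 0.4%). After a further 24 h at 30°C, metabolic activity was read by XTT reduction. EC50 and EC80 are the concentrations giving 50% and 80% reduction in OD versus no-drug controls. Triplicate, two occasions.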

[3] = tested on: Candida albicans; test: Antifungal activity against Candida albicans K1 assessed as decrease mature biofilm burden after 24 hrs by XTT reduction assay; format: functional, organism-based; summary of the method: as §1
[4] = tested on: Candida parapsilosis; test: Antifungal activity against Candida parapsilosis 5986 assessed as decrease mature biofilm burden after 24 hrs by XTT reduction assay; format: functional, organism-based; summary of the method: as §1
[5] = tested on: Nakaseomyces glabratus; test: Antifungal activity against Candida glabrata 5740 assessed as decrease mature biofilm burden after 24 hrs by XTT reduction assay; format: functional, organism-based; summary of the method: as §1
[6] = tested on: Candida albicans; test: FICI in Candida albicans DAY 185 after 24 hrs in presence of fluconazole; format: functional
Summary of the method: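 Checkerboard format on 24 h mature biofilms, with each biocide combined with fluconazole (0.0625 to 1,000 μg/ml). Incubation was 24 h with the combination, followed by an XTT reduction readout against no-drug controls. Fractional inhibitory concentration indices were calculated to gauge how each biocide affects fluconazole activity.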

[7] = tested on: Candida albicans; test: Antifungal activity against Candida albicans DAY 185 grown as planktonic cells by CLSI method; format: functional
Summary of the method: (§2)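 Planktonic biocide MICs were determined by CLSI broth microdilution using CLSI endpoints, with the standard CLSI inoculum (0.5 × 10^3 to 2.5 × 10^3 CFU/ml) in RPMI-MOPS. Triplicate, two occasions.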

[8] = tested on: Candida albicans; test: Antifungal activity against Candida albicans K1 grown as planktonic cells by CLSI method; format: functional; summary of the method: as §2
[9] = tested on: Candida parapsilosis; test: Antifungal activity against Candida parapsilosis 5986 grown as planktonic cells by CLSI method; format: functional; summary of the method: as §2
[10] = tested on: Nakaseomyces glabratus; test: Antifungal activity against Candida glabrata 5740 grown as planktonic cells by CLSI method; format: functional; summary of the method: as §2
[11] = tested on: Candida albicans; test: Antifungal activity against Candida albicans DAY 185 grown as planktonic cells using 10^6 to 10^7 cells by CLSI method; format: functional, organism-based
Summary of the method: (§3)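 Planktonic susceptibility was tested by the CLSI method with the inoculum raised to the mature-biofilm cell density (10^6 to 10^7 cells/well) in RPMI-MOPS. EC50 and EC80 values were derived. Triplicate, two occasions.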

[12] = tested on: Candida albicans; test: Antifungal activity against Candida albicans K1 grown as planktonic cells using 10^6 to 10^7 cells by CLSI method; format: functional, organism-based; summary of the method: as §3
[13] = tested on: Candida parapsilosis; test: Antifungal activity against Candida parapsilosis 5986 grown as planktonic cells using 10^6 to 10^7 cells by CLSI method; format: functional, organism-based; summary of the method: as §3
[14] = tested on: Nakaseomyces glabratus; test: Antifungal activity against Candida glabrata 5740 grown as planktonic cells using 10^6 to 10^7 cells by CLSI method; format: functional, organism-based; summary of the method: as §3

Row | MIC [7] [%] | MIC [8] [%] | MIC [9] [%] | MIC [10] [%] | EC50 [11] [%] | EC50 [12] [%] | EC50 [13] [%] | SMILES | EC50 [1] [%] | EC80 [1] [%] | EC50 [2] [%] | EC80 [2] [%] | EC50 [3] [%] | EC80 [3] [%] | EC50 [4] [%] | EC80 [4] [%] | EC50 [5] [%] | EC80 [5] [%] | fractional inhibitory concentration index (FICI) [6] | EC80 [11] [%] | EC80 [12] [%] | other results
1 | 3 | 1.5 | 1.5 | 3 | 6 | 6 | 6 | CCO [ALCOHOL] | 35 | 35 | 35 | 40 | 25 | 25 | 25 | 25 | 25 | 25 | <0.5 | 13 | 13 | EC80 [13]: 6%; EC50 [14]: 13%; EC80 [14]: 13%
2 | 0.01 | 0.01 | 0.01 | 0.01 | 0.05 | 0.03 | 0.03 | CCCCCCCCCCCCOS(=O)(=O)[O-].[Na+] [SODIUM LAURYL SULFATE] | 0.05 | 0.1 | 0.15 | 0.15 | 0.05 | 0.1 | 0.05 | 0.1 | 0.05 | 0.05 | 1 | 0.05 | 0.05 | EC80 [13]: 0.05%; EC50 [14]: 0.03%; EC80 [14]: 0.03%
